Measured values: ChEMBL document CHEMBL4715736, “Identification of anticancer agents based on the thieno[2,3-b]pyridine and 1H-pyrazole molecular scaffolds” (2016)

test system: CCRF-CEM; assay: Growth inhibition of human CCRF-CEM cells assessed as cell growth at 10 uM incubated for 48 hrs by sulforhodamine B assay relative to control; assay type: functional; conditions: read-out: Activity
In short: (§1)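 NCI Developmental Therapeutics Program NCI60 panel. Compounds that were active in the 10 µM one-dose screen went on to dose–response testing. Growth at each concentration is expressed relative to untreated control (100%). GI50 (concentration giving 50% of maximal inhibition of proliferation) and TGI (concentration giving total growth inhibition) were derived from the curves.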

Question: With `Nc1c(C(=O)Nc2ccccc2)sc2nc3c(cc12)CN(Cc1ccccc1)CC3` as the compound, how does the growth at 10 µM read?
Answer: 84%

test system: MOLT-4; assay: Growth inhibition of human MOLT-4 cells assessed as cell growth at 10 uM incubated for 48 hrs by sulforhodamine B assay relative to control; assay type: functional; conditions: read-out: Activity
In short: (§2)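 Submitted to the NCI Developmental Therapeutics Program for the NCI60 human tumour cell line panel. First screen at a single 10 µM concentration. Read-out is growth relative to untreated control cells set at 100%.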

Question: With `Nc1c(C(=O)Nc2ccccc2)sc2nc3c(cc12)CN(Cc1ccccc1)CC3` as the compound, how does the growth at 10 µM read?
Answer: 81%

test system: A549; assay: Growth inhibition of human A549/ATCC cells assessed as cell growth at 10 uM incubated for 48 hrs by sulforhodamine B assay relative to control; assay type: functional; conditions: read-out: Activity; in short: as §1

Question: With `Nc1c(C(=O)Nc2ccccc2)sc2nc3c(cc12)CN(Cc1ccccc1)CC3` as the compound, how does the growth at 10 µM read?
Answer: 55%

test system: HOP-62; assay: Growth inhibition of human HOP-62 cells assessed as cell growth at 10 uM incubated for 48 hrs by sulforhodamine B assay relative to control; assay type: functional; conditions: read-out: Activity; in short: as §2

Question: With `Nc1c(C(=O)Nc2ccccc2)sc2nc3c(cc12)CN(Cc1ccccc1)CC3` as the compound, how does the growth at 10 µM read?
Answer: 26%

test system: HOP-92; assay: Growth inhibition of human HOP-92 cells assessed as cell growth at 10 uM incubated for 48 hrs by sulforhodamine B assay relative to control; assay type: functional; conditions: read-out: Activity; in short: as §2

Question: For `Nc1c(C(=O)Nc2ccccc2)sc2nc3c(cc12)CN(Cc1ccccc1)CC3`, which growth at 10 µM is on record?
Answer: 13%

test system: NCI-H226; assay: Growth inhibition of human NCI-H226 cells assessed as cell growth at 10 uM incubated for 48 hrs by sulforhodamine B assay relative to control; assay type: functional; conditions: read-out: Activity; in short: as §2

Question: Which growth at 10 µM does the source give for `Nc1c(C(=O)Nc2ccccc2)sc2nc3c(cc12)CN(Cc1ccccc1)CC3` here?
Answer: 31%

test system: NCI-H322M; assay: Growth inhibition of human NCI-H322M cells assessed as cell growth at 10 uM incubated for 48 hrs by sulforhodamine B assay relative to control; assay type: functional; conditions: read-out: Activity; in short: as §2

Question: `Nc1c(C(=O)Nc2ccccc2)sc2nc3c(cc12)CN(Cc1ccccc1)CC3` was tested. Which growth at 10 µM did it give?
Answer: 62%

test system: NCI-H460; assay: Growth inhibition of human NCI-H460 cells assessed as cell growth at 10 uM incubated for 48 hrs by sulforhodamine B assay relative to control; assay type: functional; conditions: read-out: Activity; in short: as §2

Question: Which growth at 10 µM does the source give for `Nc1c(C(=O)Nc2ccccc2)sc2nc3c(cc12)CN(Cc1ccccc1)CC3` here?
Answer: 44%

test system: HCT-116; assay: Growth inhibition of human HCT-116 cells assessed as cell growth at 10 uM incubated for 48 hrs by sulforhodamine B assay relative to control; assay type: functional; conditions: read-out: Activity; in short: as §2

Question: For `Nc1c(C(=O)Nc2ccccc2)sc2nc3c(cc12)CN(Cc1ccccc1)CC3`, which growth at 10 µM is on record?
Answer: 51%

test system: HCT-15; assay: Growth inhibition of human HCT-15 cells assessed as cell growth at 10 uM incubated for 48 hrs by sulforhodamine B assay relative to control; assay type: functional; conditions: read-out: Activity; in short: as §2

Question: `Nc1c(C(=O)Nc2ccccc2)sc2nc3c(cc12)CN(Cc1ccccc1)CC3` was tested. Which growth at 10 µM did it give?
Answer: 66%

test system: KM12; assay: Growth inhibition of human KM12 cells assessed as cell growth at 10 uM incubated for 48 hrs by sulforhodamine B assay relative to control; assay type: functional; conditions: read-out: Activity; in short: as §2

Question: `Nc1c(C(=O)Nc2ccccc2)sc2nc3c(cc12)CN(Cc1ccccc1)CC3` was tested. Which growth at 10 µM did it give?
Answer: 60%

test system: SF-295; assay: Growth inhibition of human SF-295 cells assessed as cell growth at 10 uM incubated for 48 hrs by sulforhodamine B assay relative to control; assay type: functional; conditions: read-out: Activity
In short: (§3)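 Run by the NCI Developmental Therapeutics Program as part of its 60-line human tumour panel. Each compound tested at a single 10 µM dose. Growth expressed as % relative to untreated control cells (100%).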

Question: With `Nc1c(C(=O)Nc2ccccc2)sc2nc3c(cc12)CN(Cc1ccccc1)CC3` as the compound, how does the growth at 10 µM read?
Answer: 36%

test system: SF-539; assay: Growth inhibition of human SF-539 cells assessed as cell growth at 10 uM incubated for 48 hrs by sulforhodamine B assay relative to control; assay type: functional; conditions: read-out: Activity; in short: as §3

Question: For `Nc1c(C(=O)Nc2ccccc2)sc2nc3c(cc12)CN(Cc1ccccc1)CC3`, which growth at 10 µM is on record?
Answer: 9%

test system: SNB-75; assay: Growth inhibition of human SNB-75 cells assessed as cell growth at 10 uM incubated for 48 hrs by sulforhodamine B assay relative to control; assay type: functional; conditions: read-out: Activity; in short: as §3

Question: How did the growth at 10 µM turn out when `Nc1c(C(=O)Nc2ccccc2)sc2nc3c(cc12)CN(Cc1ccccc1)CC3` was run?
Answer: -54%

test system: U-251; assay: Growth inhibition of human U-251 cells assessed as cell growth at 10 uM incubated for 48 hrs by sulforhodamine B assay relative to control; assay type: functional; conditions: read-out: Activity; in short: as §3

Question: With `Nc1c(C(=O)Nc2ccccc2)sc2nc3c(cc12)CN(Cc1ccccc1)CC3` as the compound, how does the growth at 10 µM read?
Answer: 56%

test system: Malme-3M; assay: Growth inhibition of human Malme-3M cells assessed as cell growth at 10 uM incubated for 48 hrs by sulforhodamine B assay relative to control; assay type: functional; conditions: read-out: Activity; in short: as §2

Question: For `Nc1c(C(=O)Nc2ccccc2)sc2nc3c(cc12)CN(Cc1ccccc1)CC3`, which growth at 10 µM is on record?
Answer: 23%

test system: M14; assay: Growth inhibition of human M14 cells assessed as cell growth at 10 uM incubated for 48 hrs by sulforhodamine B assay relative to control; assay type: functional; conditions: read-out: Activity; in short: as §2

Question: For `Nc1c(C(=O)Nc2ccccc2)sc2nc3c(cc12)CN(Cc1ccccc1)CC3`, which growth at 10 µM is on record?
Answer: 64%

test system: MDA-MB-435; assay: Growth inhibition of human MDA-MB-435 cells assessed as cell growth at 10 uM incubated for 48 hrs by sulforhodamine B assay relative to control; assay type: functional; conditions: read-out: Activity; in short: as §2

Question: `Nc1c(C(=O)Nc2ccccc2)sc2nc3c(cc12)CN(Cc1ccccc1)CC3` was tested. Which growth at 10 µM did it give?
Answer: 34%

test system: SK-MEL-28; assay: Growth inhibition of human SK-MEL-28 cells assessed as cell growth at 10 uM incubated for 48 hrs by sulforhodamine B assay relative to control; assay type: functional; conditions: read-out: Activity; in short: as §3

Question: Which growth at 10 µM does the source give for `Nc1c(C(=O)Nc2ccccc2)sc2nc3c(cc12)CN(Cc1ccccc1)CC3` here?
Answer: 63%

test system: SK-MEL-5; assay: Growth inhibition of human SK-MEL-5 cells assessed as cell growth at 10 uM incubated for 48 hrs by sulforhodamine B assay relative to control; assay type: functional; conditions: read-out: Activity; in short: as §3

Question: For `Nc1c(C(=O)Nc2ccccc2)sc2nc3c(cc12)CN(Cc1ccccc1)CC3`, which growth at 10 µM is on record?
Answer: 49%

test system: UACC-257; assay: Growth inhibition of human UACC-257 cells assessed as cell growth at 10 uM incubated for 48 hrs by sulforhodamine B assay relative to control; assay type: functional; conditions: read-out: Activity; in short: as §3

Question: Which growth at 10 µM does the source give for `Nc1c(C(=O)Nc2ccccc2)sc2nc3c(cc12)CN(Cc1ccccc1)CC3` here?
Answer: 67%

test system: UACC-62; assay: Growth inhibition of human UACC-62 cells assessed as cell growth at 10 uM incubated for 48 hrs by sulforhodamine B assay relative to control; assay type: functional; conditions: read-out: Activity; in short: as §3

Question: With `Nc1c(C(=O)Nc2ccccc2)sc2nc3c(cc12)CN(Cc1ccccc1)CC3` as the compound, how does the growth at 10 µM read?
Answer: 57%

test system: IGROV-1; assay: Growth inhibition of human IGROV-1 cells assessed as cell growth at 10 uM incubated for 48 hrs by sulforhodamine B assay relative to control; assay type: functional; conditions: read-out: Activity; in short: as §2

Question: For `Nc1c(C(=O)Nc2ccccc2)sc2nc3c(cc12)CN(Cc1ccccc1)CC3`, which growth at 10 µM is on record?
Answer: 74%

test system: OVCAR-3; assay: Growth inhibition of human OVCAR-3 cells assessed as cell growth at 10 uM incubated for 48 hrs by sulforhodamine B assay relative to control; assay type: functional; conditions: read-out: Activity; in short: as §3

Question: How did the growth at 10 µM turn out when `Nc1c(C(=O)Nc2ccccc2)sc2nc3c(cc12)CN(Cc1ccccc1)CC3` was run?
Answer: 52%

test system: OVCAR-5; assay: Growth inhibition of human OVCAR-5 cells assessed as cell growth at 10 uM incubated for 48 hrs by sulforhodamine B assay relative to control; assay type: functional; conditions: read-out: Activity; in short: as §3

Question: How did the growth at 10 µM turn out when `Nc1c(C(=O)Nc2ccccc2)sc2nc3c(cc12)CN(Cc1ccccc1)CC3` was run?
Answer: 70%

test system: NCI/ADR-RES; assay: Growth inhibition of human NCI/ADR-RES cells assessed as cell growth at 10 uM incubated for 48 hrs by sulforhodamine B assay relative to control; assay type: functional; conditions: read-out: Activity; in short: as §2

Question: Which growth at 10 µM does the source give for `Nc1c(C(=O)Nc2ccccc2)sc2nc3c(cc12)CN(Cc1ccccc1)CC3` here?
Answer: 56%

test system: A498; assay: Growth inhibition of human A498 cells assessed as cell growth at 10 uM incubated for 48 hrs by sulforhodamine B assay relative to control; assay type: functional; conditions: read-out: Activity; in short: as §1

Question: For `Nc1c(C(=O)Nc2ccccc2)sc2nc3c(cc12)CN(Cc1ccccc1)CC3`, which growth at 10 µM is on record?
Answer: -17%

test system: RXF 393; assay: Growth inhibition of human RXF 393 cells assessed as cell growth at 10 uM incubated for 48 hrs by sulforhodamine B assay relative to control; assay type: functional; conditions: read-out: Activity; in short: as §3

Question: `Nc1c(C(=O)Nc2ccccc2)sc2nc3c(cc12)CN(Cc1ccccc1)CC3` was tested. Which growth at 10 µM did it give?
Answer: 12%

test system: SN12C; assay: Growth inhibition of human SN12C cells assessed as cell growth at 10 uM incubated for 48 hrs by sulforhodamine B assay relative to control; assay type: functional; conditions: read-out: Activity; in short: as §3

Question: With `Nc1c(C(=O)Nc2ccccc2)sc2nc3c(cc12)CN(Cc1ccccc1)CC3` as the compound, how does the growth at 10 µM read?
Answer: 66%

test system: UO-31; assay: Growth inhibition of human UO-31 cells assessed as cell growth at 10 uM incubated for 48 hrs by sulforhodamine B assay relative to control; assay type: functional; conditions: read-out: Activity; in short: as §3

Question: For `Nc1c(C(=O)Nc2ccccc2)sc2nc3c(cc12)CN(Cc1ccccc1)CC3`, which growth at 10 µM is on record?
Answer: 41%

test system: PC-3; assay: Growth inhibition of human PC-3 cells assessed as cell growth at 10 uM incubated for 48 hrs by sulforhodamine B assay relative to control; assay type: functional; conditions: read-out: Activity; in short: as §3

Question: With `Nc1c(C(=O)Nc2ccccc2)sc2nc3c(cc12)CN(Cc1ccccc1)CC3` as the compound, how does the growth at 10 µM read?
Answer: 70%

test system: Hs-578T; assay: Growth inhibition of human Hs-578T cells assessed as cell growth at 10 uM incubated for 48 hrs by sulforhodamine B assay relative to control; assay type: functional; conditions: read-out: Activity; in short: as §2

Question: How did the growth at 10 µM turn out when `Nc1c(C(=O)Nc2ccccc2)sc2nc3c(cc12)CN(Cc1ccccc1)CC3` was run?
Answer: -11%

test system: MDA-MB-468; assay: Growth inhibition of human MDA-MB-468 cells assessed as cell growth at 10 uM incubated for 48 hrs by sulforhodamine B assay relative to control; assay type: functional; conditions: read-out: Activity; in short: as §2

Question: For `Nc1c(C(=O)Nc2ccccc2)sc2nc3c(cc12)CN(Cc1ccccc1)CC3`, which growth at 10 µM is on record?
Answer: 58%
